Assay results taken from publication PMC9884082 (Journal of Medicinal Chemistry, 2023).
Several values for one entry are separate records, joined by “and”; a condition that tells them apart may be missing. Identical values can stand only once. Entries after “also recorded” stand apart in the source; their conditions may differ.

Legend:
[1] = system: pooled normal human plasma; test: Human plasma clotting time; format: biochemical; conditions: ∼34 to ∼68 s
In short: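 APTT was run in a fibrometer by one-stage recalcification. Test compound was mixed with citrated pooled normal human plasma and prewarmed APTT reagent (ellagic acid). After 4 min at 37 °C, clotting was started with prewarmed 25 mM CaCl₂ and time to clot recorded. A quadratic trend line fitted to the data gave the concentration doubling clotting time.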

[2] = system: CD133+/CXCR4+ (Dual Hi) HT-29 xenografts; test: Dual Hi HT-29 xenograft after FUOX enrichment, oral G2C or IP G2.2; format: in vivo, NCr nude mice; conditions: for tumor growth compared to vehicle: experiment 2, G2.2 100 mg/kg IP 3 times/week, G2C 100 mg/kg PO 5 times/week, 3 weeks
In short: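 1 × 10⁵ CD133⁺/CXCR4⁺ HT-29 cells were injected subcutaneously into NCr nude mice. Palpable tumors received 50 mg/kg 5-FU plus 5 mg/kg oxaliplatin IP weekly for 3 weeks. Mice were randomized to vehicle or test compound 100 mg/kg PO 5 times/week for 3 weeks, or, in a second experiment, parent 100 mg/kg IP 3 times/week. Xenograft single cells were assessed for 1–3° spheroids. CD133/CXCR4/LGR5 cells were quantified by flow cytometry (30 min staining, 4 °C).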

colon xenografts = conditions: cited from earlier work
HT-29 monolayer culture = test: Cell proliferation; format: cell-based, human; conditions: MTT, 60-72 h
In short: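 HT-29 cells kept as monolayers in DMEM:F-12 with 10% FBS and 1% penicillin/streptomycin, passaged before 70% confluence. About 2.5 × 10³ cells/well were incubated overnight (37 °C, 5% CO₂), then exposed to test compound for 60–72 h. MTT (5 mg/mL stock in PBS) was added for 2–3 h and crystals dissolved in DMSO. A590 was read and growth expressed as percent of vehicle; ≥3 replicates.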

[3] = Mouse tail bleeding study; format: in vivo, wild-type ICR mice; conditions: IV; NSGMs 1–100 mg/kg, enoxaparin 224 μg/kg
HT-29 xenografts = test: HT-29 xenograft after FUOX enrichment, IP G2C, FUOX or G2C+FUOX; format: in vivo, NCr nude mice
In short: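 1 × 10⁶ unsorted HT-29 cells were injected subcutaneously into NCr nude mice. Palpable tumors received 25 mg/kg 5-fluorouracil plus 2 mg/kg oxaliplatin IP weekly for 3 weeks. Mice were randomized to vehicle, test compound 50 mg/kg IP three times/week (8 doses), continued 5-FU/oxaliplatin, or both. Tumor volume was followed to sacrifice (n = 2/group) and compared with vehicle.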

[4] = system: intestinal crypt-derived organoids; test: Ex vivo intestinal crypt-derived organoids from treated mice; format: in vivo
[5] = system: colon cancer cell line HT-29 spheroids; test: Spheroid inhibition assay; format: cell-based, human
In short: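 HT-29 cells (≤6 passages) were seeded at 100–300 cells/well in low-adhesion plates. Medium was stem cell medium: DMEM:F12 with B27, 20 ng/mL EGF and 10 ng/mL FGF. After brief incubation, vehicle or test compound was added. After 3–7 days, spheroids of 50–150 μm were counted by phase-contrast microscopy as percent of vehicle. IC50 came from normalized sigmoidal regression; ≥3 replicates.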

[6] = HT-29 spheroids, relative to G2.2

O=c1c(OS(=O)(=O)[O-])c(-c2ccc(OS(=O)(=O)[O-])c(OS(=O)(=O)[O-])c2)oc2cc(OS(=O)(=O)[O-])cc(OCCCOc3cc(OS(=O)(=O)[O-])cc4oc(-c5ccc(OS(=O)(=O)[O-])c(OS(=O)(=O)[O-])c5)c(OS(=O)(=O)[O-])c(=O)c34)c12.[Na+].[Na+].[Na+].[Na+].[Na+].[Na+].[Na+].[Na+] [G2.2, Sodium 4-(5-(3-((2-(3,4-Bis(sulfonatooxy)phenyl)-4-oxo-3,7-bis(sulfonatooxy)-4H-chromen-5-yl)oxy)propoxy)-4-oxo-3,7-bis(sulfonatooxy)-4H-chromen-2-yl)-1,2-phenylene Bis(sulfate)]
concentration required for 2-fold increase in APTT [1]: 900 µM | tumor growth compared to vehicle [2]: seemed to reduce tumor growth | expression of BMI-1 (CSC self-renewal marker) (colon xenografts): significant reduction in the expression of BMI-1 | expression of colon CSC markers (colon xenografts): inhibited the expression of CD133^+, CXCR4^+, DCAMLK1, and/or LGR5 markers | growth of colon xenografts and toxicity (colon xenografts; parenterally administered): inhibits the growth of colon xenografts without any toxicity to vital organs or bleeding consequences

CC(C)CCC[C@@H](C)[C@H]1CC[C@H]2[C@@H]3CC=C4C[C@@H](OCCOc5cc(-c6oc7cc(OS(=O)(=O)[O-])cc(OCCCOc8cc(OS(=O)(=O)[O-])cc9oc(-c%10ccc(OS(=O)(=O)[O-])c(OS(=O)(=O)[O-])c%10)c(OS(=O)(=O)[O-])c(=O)c89)c7c(=O)c6OS(=O)(=O)[O-])ccc5OS(=O)(=O)[O-])CC[C@]4(C)[C@H]3CC[C@]12C.[Na+].[Na+].[Na+].[Na+].[Na+].[Na+].[Na+] [G2C, Sodium 4-(5-(3-((2-(3-(2-(((8S,9S,10R,13R,14S,17R)-10,13-Dimethyl-17-((R)-6-methylheptan-2-yl)-2,3,4,7,8,9,10,11,12,13,14,15,16,17-tetradecahydro-1H-cyclopenta[a]phenanthren-3-yl)oxy)ethoxy)-4-(sulfonatooxy)phenyl)-4-oxo-3,7-bis(sulfonatooxy)-4H-chromen-5-yl)oxy)propoxy)-4-oxo-3,7-bis(sulfonatooxy)-4H-chromen-2-yl)-1,2-phenylene Bis(sulfate)]
cytotoxicity under monolayer conditions (HT-29 monolayer culture): significantly cytotoxic at ∼100 μM | concentration required for 2-fold increase in APTT [1]: ~300 µM | blood loss, tail bleeding [3]: did not exhibit much tail bleeding phenotype | inhibition of xenografts compared to vehicle (HT-29 xenografts; G2C 50 mg/kg IP (Figure 6B)): 30% | animal weight (HT-29 xenografts; G2C 50 mg/kg IP alone or with FUOX): no significant change in animal weight | expression of DCAMKL1 and BMI-1 in xenograft lysate (HT-29 xenografts; Western blots): inhibition in the expression of DCAMKL1 (CSC marker) and BMI-1 (self-renewal marker) | 3 and 4° spheroid formation from xenograft-derived cells (HT-29 xenografts; ex vivo in CSC media, compared to vehicle): significant inhibition of self-renewing CSCs | animal weight ([2]; daily oral G2C): did not lose weight | bleeding at the site of injection or in organs ([2]; daily oral G2C): no obvious sign of major bleeding | 3° spheroid formation from xenograft-derived cells ([2]; experiment 1, G2C 100 mg/kg PO): significantly inhibited | Dual Hi cell-induced tumor growth ([2]; experiment 1, G2C 100 mg/kg PO 5 times/week for 3 weeks): significantly inhibited Dual Hi cell-induced tumor growth | tumor growth compared to vehicle [2]: seemed to reduce tumor growth; also recorded: higher growth inhibition | proportion of CD133+/CXCR4+ (Dual Hi) and LGR5 cells in xenografts ([2]; flow cytometry, oral G2C): significantly lower | blood chemistry compared to vehicle ([2]; oral G2C): did not produce any significant change in blood chemistry | ex vivo growth of organoids derived from intestinal crypts ([4]; after IP G2C 50 mg/kg alone or with FUOX): did not inhibit ex vivo growth of organoids derived from intestinal crypts | intestinal crypt-derived organoid growth ([4]; after oral G2C 100 mg/kg 5 times/week for 3 weeks): did not reduce intestinal crypt-derived organoid growths

CC(C)CCC[C@@H](C)[C@H]1CC[C@H]2[C@@H]3CC=C4C[C@@H](OCCCCCCCCOc5cc(-c6oc7cc(OS(=O)(=O)[O-])cc(OCCCOc8cc(OS(=O)(=O)[O-])cc9oc(-c%10ccc(OS(=O)(=O)[O-])c(OS(=O)(=O)[O-])c%10)c(OS(=O)(=O)[O-])c(=O)c89)c7c(=O)c6OS(=O)(=O)[O-])ccc5OS(=O)(=O)[O-])CC[C@]4(C)[C@H]3CC[C@]12C.[Na+].[Na+].[Na+].[Na+].[Na+].[Na+].[Na+] [G8C, Sodium 4-(5-(3-((2-(3-((8-(((8S,9S,10R,13R,14S,17R)-10,13-Dimethyl-17-((R)-6-methylheptan-2-yl)-2,3,4,7,8,9,10,11,12,13,14,15,16,17-tetradecahydro-1H-cyclopenta[a]phenanthren-3-yl)oxy)octyl)oxy)-4-(sulfonatooxy)phenyl)-4-oxo-3,7-bis(sulfonatooxy)-4H-chromen-5-yl)oxy)propoxy)-4-oxo-3,7-bis(sulfonatooxy)-4H-chromen-2-yl)-1,2-phenylene Bis(sulfate)]
cytotoxicity under monolayer conditions (HT-29 monolayer culture): significantly cytotoxic at ∼100 μM | concentration required for 2-fold increase in APTT [1]: ~37 µM | blood loss, tail bleeding [3]: did not exhibit much tail bleeding phenotype

O=c1cc(-c2ccc(OS(=O)(=O)[O-])cc2)oc2cc(OS(=O)(=O)[O-])cc(OCC3CCC(COc4cc(OS(=O)(=O)[O-])cc5oc(-c6ccc(OS(=O)(=O)[O-])cc6)cc(=O)c45)CC3)c12.[Na+].[Na+].[Na+].[Na+] (stereo not drawn) [MAD1, Sodium 4-Oxo-5-((4-(((4-oxo-7-(sulfonatooxy)-2-(4-(sulfonatooxy)phenyl)-4H-chromen-5-yl)oxy)methyl)cyclohexyl)methoxy)-2-(4-(sulfonatooxy)phenyl)-4H-chromen-7-yl Sulfate]
fold weaker than G2.2 (spheroid potency) [5, 6]: about 1.6 fold | fold lower potency than MQD1 ([5]; eight (MQD1) to four (MAD1) sulfate groups): 11.4 fold | cytotoxicity under monolayer conditions (HT-29 monolayer culture): did not display significant cytotoxicity

O=c1c(OS(=O)(=O)[O-])c(-c2ccc(OS(=O)(=O)[O-])cc2OS(=O)(=O)[O-])oc2cc(OS(=O)(=O)[O-])cc(OCC3CCC(COc4cc(OS(=O)(=O)[O-])cc5oc(-c6ccc(OS(=O)(=O)[O-])cc6OS(=O)(=O)[O-])c(OS(=O)(=O)[O-])c(=O)c45)CC3)c12.[Na+].[Na+].[Na+].[Na+].[Na+].[Na+].[Na+].[Na+] (stereo not drawn) [MMD1, Sodium 4-(5-((4-(((2-(2,4-Bis(sulfonatooxy)phenyl)-4-oxo-3,7-bis(sulfonatooxy)-4H-chromen-5-yl)oxy)methyl)cyclohexyl)methoxy)-4-oxo-3,7-bis(sulfonatooxy)-4H-chromen-2-yl)-1,3-phenylene Bis(sulfate)]
fold better than G2.2 (spheroid potency, IC50 gain) [5, 6]: 1.7 fold | cytotoxicity under monolayer conditions (HT-29 monolayer culture): did not display significant cytotoxicity

O=c1c(OS(=O)(=O)[O-])c(-c2ccc(OS(=O)(=O)[O-])c(OS(=O)(=O)[O-])c2)oc2cc(OS(=O)(=O)[O-])cc(OCC3CCC(COc4cc(OS(=O)(=O)[O-])cc5oc(-c6ccc(OS(=O)(=O)[O-])c(OS(=O)(=O)[O-])c6)c(OS(=O)(=O)[O-])c(=O)c45)CC3)c12.[Na+].[Na+].[Na+].[Na+].[Na+].[Na+].[Na+].[Na+] (stereo not drawn) [MQD1, Sodium 4-(5-((4-(((2-(3,4-Bis(sulfonatooxy)phenyl)-4-oxo-3,7-bis(sulfonatooxy)-4H-chromen-5-yl)oxy)methyl)cyclohexyl)methoxy)-4-oxo-3,7-bis(sulfonatooxy)-4H-chromen-2-yl)-1,2-phenylene Bis(sulfate)]
fold better than G2.2 (spheroid potency, IC50 gain) [5, 6]: 7.3 fold and ~9 fold | cytotoxicity under monolayer conditions (HT-29 monolayer culture): did not display significant cytotoxicity

enoxaparin [reference compound]
concentration required for 2-fold increase in APTT [1]: 3 µM | blood loss, tail bleeding [3]: significantly higher blood loss
